Test results from ChEMBL document CHEMBL4706601, “The endocannabinoid system dual-target ligand N-cycloheptyl-1,2-dihydro-5-bromo-1-(4-fluorobenzyl)-6-methyl-2-oxo-pyridine-3-carboxamide improves disease severity in a mouse model of multiple sclerosis” (Eur J Med Chem, 2020).
Calls of active or inactive are those of the source. The rule behind the calls is not given here.

Legend:
[1] = biological target: Cannabinoid receptor 2 (Mus musculus) (UniProt P47936); experiment: Agonist activity at CB2R in LPS induced mouse BV2 cells assessed as IL-6 secretion at 10 uM preincubated for 30 mins followed by LPS stimulation for 4 hrs by ELISA (reference value: 764.7 +/-22.9%); format: cell-based; conditions: BV-2, filed as agonist, time 270.0 min
Outline: (§1)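 BV-2 murine microglia grown in high-glucose DMEM with 10% FBS. Treatments in FBS-free medium: test agonist 10 μM for 30 min, then LPS 5 μg/ml for 4 h; SR144528 10 μM given 15 min before agonist. DMSO ≤0.1% final. Medium spun 10 min at 1000×g; IL-1β, IL-6, IL-10 quantified by ELISA; three independent experiments in duplicate.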

Mus musculus [2] = experiment: (§2) Antiinflammatory activity in MOG (35 to 55 residues)/pertussis toxin-induced experimental autoimmune encephalomyelitis C57BL/6J mouse model assessed as reduction in clinical scores at 10 mg/kg, ip dosed once daily for 20 days starting from day 10 to 16 post immunization and measured from 2 to 4 days post treatment; format: functional; conditions: time 2-4 day
Outline: (§3)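 Active EAE in mice: 200 µg MOG35-55 in CFA (4 mg/ml M. tuberculosis) s.c. at hips and tail root, plus pertussis toxin 300 ng i.p. after immunization and 48 h later. Daily i.p. dosing (DMSO vehicle) for 20 days from each mouse's onset (day 10–16); onset = day 1. Daily clinical score; multiple t-tests with Holm-Sidak.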

Mus musculus [3] = experiment: In vivo agonist activity at CB1R in C57BL/6J mouse assessed as functional CB1R level in brain at 10 mg/kg, ip after 20 days by [35S]GTPgammaS assay; format: organism-based; conditions: time 20.0 day
Outline: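 After 20 days of EAE treatment, half-brain membranes (20 µg) pre-incubated 30 min at 37 °C with adenosine deaminase 0.5 units/mL, 30 μM GDP, 0.2 nM [35S]GTPγS at pH 7.4. Stimulated by CP55,940 1 μM, SR141716A 1 μM, both, or vehicle for 1 h at 30 °C; nonspecific with 10 μM GTPγS; expressed as % of vehicle control.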

[4] = biological target: Cannabinoid receptor 2 (Mus musculus) (UniProt P47936); experiment: Agonist activity at CB2R in LPS induced mouse BV2 cells assessed as increase in IL-10 secretion at 10 uM preincubated for 30 mins followed by LPS stimulation for 4 hrs by ELISA; format: cell-based; conditions: BV-2, filed as agonist, time 270.0 min; outline: as §1
[5] = biological target: Cannabinoid receptor 2 (Mus musculus) (UniProt P47936); experiment: Agonist activity at CB2R in LPS induced mouse BV2 cells assessed as IL-1beta secretion at 10 uM preincubated for 30 mins followed by LPS stimulation for 4 hrs by ELISA (reference value: 734.3 +/-35.1%); format: cell-based; conditions: BV-2, filed as agonist, time 270.0 min; outline: as §1
Mus musculus [6] = experiment: Antinociceptive activity in CD-1 albino mouse model of oxaliplatin-induced neuropathic pain assessed as decrease in pain-related behaviour by measuring efficacy onset and time duration at 5 to 50 mg/kg, po treated on day 15 post oxaliplatin treatment and measured after 15 to 75 mins post dose by cold plate test; format: functional; conditions: dose 5-50 mg/kg; time 15-75 min
Outline: (§4)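 Male CD-1 mice (22-25 g) given oxaliplatin 2.4 mg/kg i.p. in 5% glucose on days 1-2, 5-9, 12-14; tested day 15. Compound in 1% carboxymethylcellulose orally at 5, 10, 20, 50 mg/kg. Cold plate licking latency at 15, 30, 45, 60, 75 min post dose. Selective CB1R and CB2R antagonists co-tested. 16 mice per treatment across 2 sessions; one-way ANOVA with Bonferroni.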

[7] = biological target: Cannabinoid receptor 2 (Mus musculus) (UniProt P47936); experiment: Agonist activity at CB2R in LPS induced mouse BV2 cells assessed as increase in IL-10 secretion at 10 uM preincubated with CB2R antagonist, SR144528 for 15 mins followed by compound additon for 30 mins after LPS stimulation for 4 hrs by ELISA; format: cell-based; conditions: BV-2, time 270.0 min; outline: as §1
Mus musculus [8] = experiment: as §2, with “from 10” for “from 2”, “to 19” for “to 4”; format: functional; conditions: time 10-19 day; outline: as §3
Mus musculus [9] = experiment: as §2, with “improvement” for “reduction”, “disease severity” for “clinical scores”, “at day 5” for “from 2”, “9” for “4 days”; format: functional, organism-based; conditions: time 5-9 day; outline: as §3
Mus musculus [10] = experiment: as §2, with “improvement” for “reduction”, “late stage disease severity” for “clinical scores”, “at day 10” for “from 2”, “19” for “4 days”; format: functional, organism-based; conditions: time 10-19 day; outline: as §3
Mus musculus [11] = experiment: Antinociceptive activity in CD-1 albino mouse model of oxaliplatin-induced neuropathic pain assessed as decrease in pain-related behaviour at 10 mg/kg, po pretreated with CB2R antagonist, SR144528 for 15 mins before compound addition treated on day 15 post oxaliplatin treatment and measured after 15 to 75 mins post dose by cold plate test; format: functional, organism-based; conditions: time 15-75 min; outline: as §4
[12] = biological target: Cannabinoid receptor 2 (Mus musculus) (UniProt P47936); experiment: Agonist activity at CB2R in LPS induced mouse BV2 cells assessed as reduction in IL-1beta secretion at 10 uM preincubated with CB2R antagonist, SR144528 for 15 mins followed by compound additon for 30 mins after LPS stimulation for 4 hrs by ELISA; format: cell-based; conditions: BV-2, time 270.0 min; outline: as §1
Cannabinoid receptor 2 [13] = biological target: T1, Cannabinoid receptor 2 (Homo sapiens, UniProt P34972); experiment: (§5) Non-competitive antagonist activity at human CB2R expressed in CHO cell membranes assessed as N-cycloheptyl-1,2-dihydro-1-(4-fluorobenzyl)-6-methyl-2-oxo-5-phenyl-pyridine-3-carboxamide Emax at 1000 nM preincubated with compound for 30 mins followed by GTPgammaS addition and measured after 90 mins by [35S]GTPgammaS assay (reference value: -49.9%); format: functional; conditions: Membrane, filed as antagonist, time 120.0 min
Outline: (§6)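 hCB2 membranes from stably transfected CHO cells (10 µg) pre-incubated 30 min with antagonist, then an inverse-agonist concentration series added. Buffer: 50 mM Tris-HCl, 3 mM MgCl2, 0.2 mM EDTA, 100 mM NaCl, 0.5% fatty-acid-free BSA, pH 7.4, with 10 µM GDP and 0.1 nM [35S]GTPγS. Incubated 90 min at 30 °C, then filtered. Non-specific binding measured with 10 µM GTPγS. Emax given with 95% CI; at least 3 experiments, each in triplicate.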

Cannabinoid receptor 2 [14] = biological target: T1, Cannabinoid receptor 2; experiment: (§7) Competitive antagonist activity at human CB2R expressed in CHO cell membranes assessed as N-cycloheptyl-1,2-dihydro-5-bromo-1-(4-fluoro benzyl)-6-methyl-2-oxo-pyridine-3-carboxamide Emax at 100 nM preincubated with compound for 30 mins followed by GTPgammaS addition and measured after 90 mins by [35S]GTPgammaS assay (reference value: 210%); format: functional; conditions: Membrane, filed as antagonist, time 120.0 min
Cannabinoid receptor 2 [15] = biological target: T1, Cannabinoid receptor 2; experiment: as §5, with “300” for “1000”; format: functional; conditions: Membrane, filed as antagonist, time 120.0 min; outline: as §6
Cannabinoid receptor 2 [16] = biological target: T1, Cannabinoid receptor 2; experiment: Competitive antagonist activity at human CB2R expressed in CHO cell membranes assessed as rightward shift of N-cycloheptyl-1,2-dihydro-5-bromo-1-(4-fluoro benzyl)-6-methyl-2-oxo-pyridine-3-carboxamide-induced GTPgammaS binding by measuring fold change in N-cycloheptyl-1,2-dihydro-5-bromo-1-(4-fluoro benzyl)-6-methyl-2-oxo-pyridine-3-carboxamide EC50 at 1000 nM preincubated with compound for 30 mins followed by GTPgammaS addition and measured after 90 mins by [35S]GTPgammaS assay; format: functional; conditions: Membrane, time 120.0 min
Outline: (§8)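 hCB2 CHO membranes in GTPγS buffer (10 μM GDP, 0.1 nM [35S]GTPγS, pH 7.4) pre-incubated 30 min with antagonist at 300 nM or 1 µM, then agonist or inverse agonist concentration series, 90 min at 30 °C. EC50 and Emax reported with 95% CI; Schild analysis; controls CP55,940 100 nM and AM630 1 μM; ≥3 experiments in triplicate.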

Cannabinoid receptor 2 [17] = biological target: T1, Cannabinoid receptor 2; experiment: as §7, with “1000” for “100”; format: functional; conditions: Membrane, filed as antagonist, time 120.0 min; outline: as §8

Chain of Cannabinoid receptor 2 (Mus musculus) (P47936 whole entry): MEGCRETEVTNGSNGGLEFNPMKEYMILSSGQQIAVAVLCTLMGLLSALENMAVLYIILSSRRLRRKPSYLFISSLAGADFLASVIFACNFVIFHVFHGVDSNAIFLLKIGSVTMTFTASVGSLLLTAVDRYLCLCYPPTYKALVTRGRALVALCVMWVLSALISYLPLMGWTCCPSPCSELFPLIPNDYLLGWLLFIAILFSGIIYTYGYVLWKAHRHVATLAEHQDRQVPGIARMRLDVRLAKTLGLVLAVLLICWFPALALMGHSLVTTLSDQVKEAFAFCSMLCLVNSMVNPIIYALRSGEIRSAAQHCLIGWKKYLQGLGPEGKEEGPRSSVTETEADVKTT
T1 sequence (P34972 whole entry): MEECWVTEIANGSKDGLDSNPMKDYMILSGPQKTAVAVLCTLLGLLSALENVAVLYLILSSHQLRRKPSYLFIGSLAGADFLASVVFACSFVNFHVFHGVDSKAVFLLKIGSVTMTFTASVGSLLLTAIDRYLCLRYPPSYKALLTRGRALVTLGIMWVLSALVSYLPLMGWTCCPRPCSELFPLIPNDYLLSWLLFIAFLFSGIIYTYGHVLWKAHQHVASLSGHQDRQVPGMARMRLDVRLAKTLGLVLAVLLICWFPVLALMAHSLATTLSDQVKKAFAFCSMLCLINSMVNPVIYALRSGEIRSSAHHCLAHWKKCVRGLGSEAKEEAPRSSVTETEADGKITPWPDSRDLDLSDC

Row | SMILES | Activity [1] [%] | inhibition in vivo at 10 mg/kg (Mus musculus [2]) [%] | Activity (Mus musculus [3]) | Activity [4] [%] | Activity [5] [%] | Time (Mus musculus [6]) [min] | Activity [7] | inhibition in vivo at 10 mg/kg (Mus musculus [8]) [%] | Activity (Mus musculus [9]) | Activity (Mus musculus [10]) | Activity (Mus musculus [11]) | Activity [12] | Emax (Cannabinoid receptor 2 [13]) [%] | Emax (Cannabinoid receptor 2 [14]) [%] | Emax (Cannabinoid receptor 2 [15]) [%] | fold change (FC) (Cannabinoid receptor 2 [16]) | Emax (Cannabinoid receptor 2 [17]) [%]
1 | Cc1c(Br)cc(C(=O)NC2CCCCCC2)c(=O)n1Cc1ccc(F)cc1 | 27.8 | 30 | inactive | 484 | 24.6 | 15 | inactive | 50 | inactive | Active | inactive | inactive | – | – | – | – | –
2 | COc1ccc(-c2cc(C(=O)NC3CCCCCC3)c(=O)n(Cc3ccc(F)cc3)c2C)cc1 | – | – | – | – | – | – | – | – | – | – | – | – | -24.9 | 219 | -28.6 | 70 | 208
